{
  "source": "ChEMBL document CHEMBL1123286",
  "about": "(J Med Chem, 1986)",
  "key": {"Mus musculus [1]": {"test_system": "Mus musculus", "assay": "In vivo opioid activity was evaluated by determining analgesia in the mouse by the tail-flick test when administered through intra cerebro ventricular route", "settings": "Cardiac ventricle"}, "Mus musculus [2]": {"test_system": "Mus musculus", "assay": "In vivo opioid activity was evaluated by determining analgesia in the mouse by the tail-flick test, Relative potency with respect to morphine intracerebroventricular route", "assay_type": "functional", "outline": "(§1)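 Mouse tail-flick analgesia in Swiss-Webster mice (23–25 g) with 55 °C water, compound given icv or sc in saline (4 μL). Cut-off was 10 s; %analgesia was computed from pre- and post-dose latencies. At least 10 animals per dose, with ED50 taken at peak activity.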"}, "Mus musculus [3]": {"test_system": "Mus musculus", "assay": "In vivo opioid activity was evaluated by determining analgesia in the mouse by the tail-flick test, when administered through subcutaneous route", "assay_type": "functional", "settings": "sc", "outline": "(§2)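 Swiss-Webster mice (23–25 g), tail-flick test with 55 °C water as the stimulus. Compound was given icv or sc in saline (4 μL), with latency read before and at various times after dosing. Cut-off was 10 s. %analgesia = (T−T0)/(10−T0)×100. At least 10 animals per dose; ED50 taken at time of peak activity. Naloxone pretreatment 0.5–1 mg/kg sc.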"}, "[4]": {"target": "Opioid receptors; mu/kappa/delta", "assay": "In vitro opioid inhibitory activity against in guinea pig ileum", "assay_type": "functional, tissue-based, Cavia porcellus"}, "Mus musculus [5]": {"test_system": "Mus musculus", "assay": "In vivo opioid activity was evaluated by determining analgesia in the mouse by the tail-flick test Relative potency with respect to morphine when administered through subcutaneous route", "assay_type": "functional", "outline": "as §1"}, "Mus musculus [6]": {"test_system": "Mus musculus", "assay": "In vivo opioid activity was evaluated by determining analgesia in the mouse by the tail-flick test when administered through intracerebroventricular route", "assay_type": "functional", "outline": "as §2"}, "Mus musculus [7]": {"test_system": "Mus musculus", "assay": "In vivo opioid activity was evaluated by determining analgesia in the mouse by the tail-flick test, relative potency with respect to morphine intracerebroventricular route", "assay_type": "functional", "outline": "as §1"}, "Mus musculus [8]": {"test_system": "Mus musculus", "assay": "In vivo opioid activity was evaluated by determining analgesia in the mouse by the tail-flick test, when administered through Subcutaneous route", "assay_type": "functional", "settings": "sc", "outline": "as §2"}, "Mus musculus [9]": {"test_system": "Mus musculus", "assay": "In vivo opioid activity was evaluated by determining analgesia in the mouse by the tail-flick test. Relative potency with respect to morphine when administered through subcutaneous route", "assay_type": "functional", "outline": "as §1"}, "[10]": {"target": "Opioid receptors; mu/kappa/delta (Homo sapiens, UniProt P41145+P41143+P35372)", "sequence (P35372 whole entry, looked up)": "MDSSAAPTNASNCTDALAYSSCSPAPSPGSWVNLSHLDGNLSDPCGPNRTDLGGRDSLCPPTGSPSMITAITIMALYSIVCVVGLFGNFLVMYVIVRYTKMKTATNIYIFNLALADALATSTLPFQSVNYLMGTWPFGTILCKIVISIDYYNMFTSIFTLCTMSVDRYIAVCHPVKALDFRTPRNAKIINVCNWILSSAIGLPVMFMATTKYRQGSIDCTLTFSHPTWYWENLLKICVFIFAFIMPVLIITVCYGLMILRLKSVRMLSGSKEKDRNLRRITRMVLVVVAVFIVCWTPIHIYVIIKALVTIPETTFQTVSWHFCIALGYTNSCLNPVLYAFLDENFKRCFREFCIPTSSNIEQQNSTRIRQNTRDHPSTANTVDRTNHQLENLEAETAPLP", "sequence (P41143 whole entry, looked up)": "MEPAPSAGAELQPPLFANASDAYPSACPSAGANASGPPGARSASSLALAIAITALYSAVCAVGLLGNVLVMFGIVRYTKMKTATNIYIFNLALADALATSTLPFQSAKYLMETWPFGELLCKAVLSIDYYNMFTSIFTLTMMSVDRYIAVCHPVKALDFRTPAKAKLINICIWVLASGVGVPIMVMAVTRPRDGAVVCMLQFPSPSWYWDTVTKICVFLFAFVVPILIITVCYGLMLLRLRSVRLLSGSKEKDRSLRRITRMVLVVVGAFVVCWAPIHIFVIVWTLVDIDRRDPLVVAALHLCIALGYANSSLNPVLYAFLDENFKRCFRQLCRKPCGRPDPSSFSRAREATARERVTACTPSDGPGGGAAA", "sequence (P41145 whole entry, looked up)": "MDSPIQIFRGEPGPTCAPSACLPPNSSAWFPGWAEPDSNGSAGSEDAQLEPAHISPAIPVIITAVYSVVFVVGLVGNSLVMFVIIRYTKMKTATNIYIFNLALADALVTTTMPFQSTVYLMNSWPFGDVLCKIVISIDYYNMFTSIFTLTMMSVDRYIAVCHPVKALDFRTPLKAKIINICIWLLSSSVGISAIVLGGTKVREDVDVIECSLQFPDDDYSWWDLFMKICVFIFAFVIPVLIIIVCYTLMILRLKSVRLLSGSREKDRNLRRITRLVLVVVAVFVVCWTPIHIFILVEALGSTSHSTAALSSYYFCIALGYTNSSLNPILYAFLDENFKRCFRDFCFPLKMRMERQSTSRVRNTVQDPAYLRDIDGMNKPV", "assay": "In vitro inhibitory activity against opioid activity in guinea pig ileum, relative to H-Tyr-D-MetO-Phe-Gly-NH2", "assay_type": "tissue-based", "settings": "Cavia porcellus, target entry is the homologue from another species"}, "Mus musculus [11]": {"test_system": "Mus musculus", "assay": "In Vivo opioid activity was evaluated by determining analgesia in the mouse by the tail-flick test when administered through intra cerebro ventricular route", "assay_type": "functional", "outline": "as §2"}, "Mus musculus [12]": {"test_system": "Mus musculus", "assay": "In vivo opioid activity was evaluated by determining analgesia in the mouse by the tail-flick test, relative potency with respect to morphine intra cerebro ventricular route", "assay_type": "functional", "outline": "as §1"}},
  "note": "Where a SMILES comes first, the peptide text is derived from it. [ ]: non-standard residue; d: D form.",
  "data": [
    {"smiles": "CN1CC[C@]23c4c5ccc(O)c4O[C@H]2[C@@H](O)C=C[C@H]3[C@H]1C5", "note": "[MORPHINE]", "values": [
      {"measurement": "ED50", "setting": "Mus musculus [1]", "value": 3030, "unit": "µmol/kg"}
    ]},
    {"smiles": "C[S+]([O-])CC[C@@H](NC(=O)[C@@H](N)Cc1ccc(O)cc1)C(=O)N[C@@H](Cc1ccccc1)C(=O)NCC(=O)NCc1ccccc1", "note": "(some centres undefined)", "values": [
      {"measurement": "Relative potency", "setting": "Mus musculus [2]", "value": 167},
      {"measurement": "ED50", "setting": "Mus musculus [3]", "value": 3.51, "unit": "µmol/kg"},
      {"measurement": "IC50", "setting": "[4]", "value": 21, "unit": "nM"},
      {"measurement": "Relative potency", "setting": "Mus musculus [5]", "value": 3.1},
      {"measurement": "ED50", "setting": "Mus musculus [6]", "value": 18.1, "unit": "pmol/mouse"}
    ]},
    {"smiles": "CC(NC(=O)CNC(=O)[C@H](Cc1ccccc1)NC(=O)[C@@H](CC[S+](C)[O-])NC(=O)[C@@H](N)Cc1ccc(O)cc1)c1ccccc1", "note": "(some centres undefined)", "values": [
      {"measurement": "Relative potency", "setting": "Mus musculus [7]", "value": 36},
      {"measurement": "ED50", "setting": "Mus musculus [3]", "value": 5.81, "unit": "µmol/kg"},
      {"measurement": "IC50", "setting": "[4]", "value": 72.1, "unit": "nM"},
      {"measurement": "Relative potency", "setting": "Mus musculus [5]", "value": 1.8},
      {"measurement": "ED50", "setting": "Mus musculus [6]", "value": 83.6, "unit": "pmol/mouse"}
    ]},
    {"smiles": "CN(CC(=O)NC12CC3CC(CC(C3)C1)C2)C(=O)[C@H](Cc1ccccc1)NC(=O)[C@@H](CC[S+](C)[O-])NC(=O)[C@@H](N)Cc1ccc(O)cc1", "note": "(some centres undefined)", "values": [
      {"measurement": "ED50", "setting": "Mus musculus [8]", "value": 4.82, "unit": "µmol/kg"},
      {"measurement": "Relative potency", "setting": "Mus musculus [7]", "value": 50},
      {"measurement": "IC50", "setting": "[4]", "value": 25.5, "unit": "nM"},
      {"measurement": "Relative potency", "setting": "Mus musculus [5]", "value": 2.3},
      {"measurement": "ED50", "setting": "Mus musculus [6]", "value": 60.6, "unit": "pmol/mouse"}
    ]},
    {"smiles": "CSCC[C@@H](NC(=O)[C@@H](N)Cc1ccc(O)cc1)C(=O)N[C@@H](Cc1ccccc1)C(=O)NCC(N)=O", "note": "(H-Y[dM]FG-NH2)", "values": [
      {"measurement": "Relative potency", "setting": "Mus musculus [9]", "value": 0.9},
      {"measurement": "ED50", "setting": "Mus musculus [8]", "value": 12.1, "unit": "µmol/kg"},
      {"measurement": "Relative potency", "setting": "[10]", "value": 0.1},
      {"measurement": "IC50", "setting": "[4]", "value": 97.6, "unit": "nM"},
      {"measurement": "ED50", "setting": "Mus musculus [11]", "value": 87.5, "unit": "µmol/kg"},
      {"measurement": "Relative potency", "setting": "Mus musculus [12]", "value": 35}
    ]},
    {"smiles": "C[S+]([O-])CC[C@@H](NC(=O)[C@@H](N)Cc1ccc(O)cc1)C(=O)N[C@@H](Cc1ccccc1)C(=O)NCC(=O)NC12CC3CC(CC(C3)C1)C2", "note": "(some centres undefined)", "values": [
      {"measurement": "ED50", "setting": "Mus musculus [8]", "value": 3.93, "unit": "µmol/kg"},
      {"measurement": "Relative potency", "setting": "Mus musculus [7]", "value": 100},
      {"measurement": "IC50", "setting": "[4]", "value": 22, "unit": "nM"},
      {"measurement": "Relative potency", "setting": "Mus musculus [5]", "value": 2.8},
      {"measurement": "ED50", "setting": "Mus musculus [6]", "value": 30.4, "unit": "pmol/mouse"}
    ]},
    {"smiles": "C[S+]([O-])CC[C@@H](NC(=O)[C@@H](N)Cc1ccc(O)cc1)C(=O)N[C@@H](Cc1ccccc1)C(=O)NCC(N)=O", "note": "(some centres undefined)", "values": [
      {"measurement": "ED50", "setting": "Mus musculus [3]", "value": 0.65, "unit": "µmol/kg"},
      {"measurement": "ED50", "setting": "Mus musculus [6]", "value": 1.97, "unit": "pmol/mouse"}
    ]}
  ]
}
